The text below walks through data of article PMC7031742 (Journal of Ginseng Research, 2018).

Series [1] is described as follows: Permeability of ginsenoside in Caco-2 cells. To be noted: human; for Papp A→B at 1 h, 10 μM / Papp B→A at 1 h, 10 μM: Caco-2; for efflux ratio at 1 h, 10 μM: Caco-2, ER (efflux ratio), Caco-2, B to A / A to B. The format is in vitro ADME. In a few lines: (§1)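 Caco-2 cells (passage 41–43) grown in DMEM with 20% FBS, 1% nonessential amino acids, 4 mM L-glutamine and penicillin-streptomycin, then cultured 21 days on Transwell inserts. Test compound at 10 μM in HBSS was dosed for apical-to-basal and basal-to-apical transport over 1 h. Samples were quenched in methanol with berberine IS and analysed by LC-MS/MS. Papp = transport rate / (donor concentration × insert area).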

For series [2] the following is noted: cited from earlier work.
Series [3] can be described thus: Pharmacokinetics of ginsenosides in human plasma after single or repeated. The format is in vivo. The note with it: for Accumulation factor: AUC of repeated administration divided by AUC of single administration; for Detection in human plasma samples: after oral ingestion of red ginseng extract, LC-MS/MS; for AUC / Cmax / MRT / Tmax / half-life: male, human, plasma, po, 3 pouches of red ginseng extract; for half-life: t1/2, single dose of red ginseng extract, human plasma.

For series [4] the following is noted: cited from earlier work. This is another data set of the same source.
In the next series the test system is Caco-2 cells. In words: Permeability of ginsenoside in Caco-2 cells. To be noted: for ER (efflux ratio): Caco-2, B to A / A to B; for Papp A to B: apical to basal; for Papp A to B / Papp B to A: 10 μM, 1 h; for Papp B to A: basal to apical. The format is in vitro ADME. In a few lines: as §1
In general terms: Caco-2 monolayers are a common model of the intestinal barrier.

Several values for one entry are separate records, joined by “and”; a condition that tells them apart may be missing. Identical values can stand only once. Like-named read-outs stand apart in the source and are kept apart here.

As a reminder, the Papp A→B is the apparent permeability from the apical to the basolateral side of a cell layer. A word on the Papp B→A: it is how fast a substance crosses the layer from the basolateral side. For orientation: efflux ratio means the permeability from basolateral to apical divided by that in the opposite direction, in the common usage. Broadly, the AUC is concentration integrated over time. As usually defined, the Cmax is the maximum level reached in the sampled fluid or tissue. The term MRT denotes the average time that molecules of a dose stay in the body. By Tmax is commonly meant the time from dosing to the highest level. A word on the half-life: it is the time needed for the level to fall by half in the phase considered. As for `CC(C)=CCC[C@](C)(O[C@@H]1O[C@H](CO[C@@H]2O[C@H](CO)[C@@H](O)[C@H](O)[C@H]2O)[C@@H](O)[C@H](O)[C@H]1O)[C@H]1CC[C@]2(C)[C@@H]1[C@H](O)C[C@@H]1[C@@]3(C)CC[C@H](O[C@@H]4O[C@H](CO)[C@@H](O)[C@H](O)[C@H]4O[C@@H]4O[C@H](CO)[C@@H](O)[C@H](O)[C@H]4O)C(C)(C)[C@@H]3CC[C@]12C` [Rb1], in series [1], the Papp A→B at 1 h, 10 μM worked out at 0.27 ± 0.03 ×10⁻⁶ cm/s; the Papp B→A at 1 h, 10 μM came to 0.3 ± 0.08 ×10⁻⁶ cm/s; the efflux ratio at 1 h, 10 μM was less than 2. Moreover, the Bioavailability in series [2] (ref Odani et al. [10]) was 0.1%. In addition, the Bioavailability in series [2] (ref Xu et al. [11]) is listed as 4.3%. In addition, in series [3], the Accumulation factor is 4.5–6.7 and 4.55; the “Detection in human plasma samples” value is recorded as “detected”; the area under the curve (AUC) came out at 82.7 ± 26.3 ng·h/mL; the Cmax was found to be 2.19 ± 0.73 ng/mL. In addition, in series [3], the MRT was 26.8 ± 1.59 h, the Tmax was 3.53 ± 1.25 h and the half-life was 35 ± 8.46 h. In addition, the “Stability over the enzymatic and alkaline hydrolysis” value in series [4] is “stable”.
Take `CC(C)=CCC[C@](C)(O[C@@H]1O[C@H](CO[C@@H]2OC[C@H](O)[C@H](O)[C@H]2O)[C@@H](O)[C@H](O)[C@H]1O)[C@H]1CC[C@]2(C)[C@@H]1[C@H](O)C[C@@H]1[C@@]3(C)CC[C@H](O[C@@H]4O[C@H](CO)[C@@H](O)[C@H](O)[C@H]4O[C@@H]4O[C@H](CO)[C@@H](O)[C@H](O)[C@H]4O)C(C)(C)[C@@H]3CC[C@]12C` [Rb2]: in series [1], the Papp A→B at 1 h, 10 μM was determined as 0.28 ± 0.02 ×10⁻⁶ cm/s and the Papp B→A at 1 h, 10 μM is 0.24 ± 0.05 ×10⁻⁶ cm/s. In addition, in series [3], the Accumulation factor was 4.5–6.7 and 6.73; the “Detection in human plasma samples” value is “detected”; the exposure (AUC) was 47.1 ± 16.4 ng·h/mL; the peak level (Cmax) was 1.26 ± 0.39 ng/mL. For the same compound, in series [3], the MRT was 26.8 ± 1.74 h, the time to peak (Tmax) amounted to 3.87 ± 2.47 h and the half-life was 38.2 ± 20.3 h. For the same compound, the “Stability over the enzymatic and alkaline hydrolysis” value in series [4] is given as “stable”.
Regarding `CC(C)=CCC[C@](C)(O[C@@H]1O[C@H](CO[C@@H]2O[C@@H](CO)[C@H](O)[C@H]2O)[C@@H](O)[C@H](O)[C@H]1O)[C@H]1CC[C@]2(C)[C@@H]1[C@H](O)C[C@@H]1[C@@]3(C)CC[C@H](O[C@@H]4O[C@H](CO)[C@@H](O)[C@H](O)[C@H]4O[C@@H]4O[C@H](CO)[C@@H](O)[C@H](O)[C@H]4O)C(C)(C)[C@@H]3CC[C@]12C` [Rc], in series [1], the Papp A→B at 1 h, 10 μM was found to be 0.28 ± 0.09 ×10⁻⁶ cm/s; the Papp B→A at 1 h, 10 μM was 0.33 ± 0.06 ×10⁻⁶ cm/s; the efflux ratio at 1 h, 10 μM was less than 2. In series [3], the Accumulation factor is 4.5–6.7 and 5.44; the “Detection in human plasma samples” value is on record as “detected”; the exposure (AUC) amounted to 59.4 ± 22.9 ng·h/mL; the peak level (Cmax) was 1.5 ± 0.63 ng/mL. Also, in series [3], the MRT stood at 27.4 ± 2.34 h, the time of peak concentration (Tmax) is 3.68 ± 1.7 h and the half-life was 35.6 ± 14.8 h. Further, in series [4], the “Stability over the enzymatic and alkaline hydrolysis” value is recorded as “stable”.
Regarding `CC(C)=CCC[C@](C)(O[C@@H]1O[C@H](CO)[C@@H](O)[C@H](O)[C@H]1O)[C@H]1CC[C@]2(C)[C@@H]1[C@H](O)C[C@@H]1[C@@]3(C)CC[C@H](O[C@@H]4O[C@H](CO)[C@@H](O)[C@H](O)[C@H]4O[C@@H]4O[C@H](CO)[C@@H](O)[C@H](O)[C@H]4O)C(C)(C)[C@@H]3CC[C@]12C` [Rd], in series [1], the apical-to-basolateral permeability (Papp A→B) at 1 h, 10 μM is 0.22 ± 0.02 ×10⁻⁶ cm/s; the Papp B→A at 1 h, 10 μM stood at 0.31 ± 0.04 ×10⁻⁶ cm/s; the efflux ratio at 1 h, 10 μM was less than 2. In series [3], the Accumulation factor was 4.5–6.7 and 4.49; the “Detection in human plasma samples” value is recorded as “detected”; the exposure (AUC) stood at 22.6 ± 18.3 ng·h/mL; the highest level (Cmax) was 0.7 ± 0.46 ng/mL. Besides, in series [3], the mean residence time MRT turned out to be 24.7 ± 2.23 h, the Tmax turned out to be 4.87 ± 1.92 h and the half-life is 24 ± 15.3 h. The “Stability over the enzymatic and alkaline hydrolysis” value in series [4] is given as “stable”.
`CC(C)=CCC[C@](C)(O[C@@H]1O[C@H](CO)[C@@H](O)[C@H](O)[C@H]1O)[C@H]1CC[C@]2(C)[C@@H]1[C@H](O)C[C@@H]1[C@@]3(C)CC[C@H](O)C(C)(C)[C@@H]3[C@@H](O[C@@H]3O[C@H](CO)[C@@H](O)[C@H](O)[C@H]3O)C[C@]12C` [Rg1]: the figures for the Bioavailability in series [2] (ref Odani et al. [10]) and in series [2] (ref Xu et al. [11]) were 2% and 18.4%, respectively. Besides, in series [3], the “Detection in human plasma samples” value is “could not be found”.
For the compound `CC(C)=CCC[C@](C)(O)[C@H]1CC[C@]2(C)[C@@H]1[C@H](O)C[C@@H]1[C@@]3(C)CC[C@H](O[C@@H]4O[C@H](CO)[C@@H](O)[C@H](O)[C@H]4O[C@@H]4O[C@H](CO)[C@@H](O)[C@H](O)[C@H]4O)C(C)(C)[C@@H]3CC[C@]12C` [Rg3], in the series with Caco-2 cells, the “ER (efflux ratio)” value was determined as 2.97, the “Papp A to B” value is on record as 0.05 ± 0.01 ☓10^−6 cm/s and the “Papp B to A” value is given as 0.14 ± 0.06 ☓10^−6 cm/s. The “Detection in human plasma samples” value in series [3] is reported as “absence”.
For `CC(C)=CCC[C@](C)(O)[C@H]1CC[C@]2(C)[C@@H]1[C@H](O)C[C@@H]1[C@@]3(C)CC[C@H](O)C(C)(C)[C@@H]3[C@@H](O[C@@H]3O[C@H](CO)[C@@H](O)[C@H](O)[C@H]3O)C[C@]12C` [Rh1] the same measures were 6.27, 0.22 ± 0.04 ☓10^−6 cm/s, 1.35 ± 0.14 ☓10^−6 cm/s and “could not be found”.
